Most compounds without a hit are left out; they make up all but 3.5% or so of the library.
RGS4 pot = RGS4 potentiators or activators, primary screen, cell-based, HEK293 M3R inducible RGS4, calcium flux; carbachol calcium flux Fluo4; hits give low values; hit rate 0.92% among 310,000; B-score at 10 µM;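 active means B-score of the integrated calcium signal more than 4 SD below the library mean, with starting fluorescence not abnormally high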;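 further: negative B-score means reduced calcium response which marks RGS4 activation or potentiation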
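Test system: HEK293 cells with stable M3R and inducible RGS4; also added: carbachol at ECmax as muscarinic agonist stimulus; schedule: dye loading 30 min 37 °C, buffer rest 30 min RT; technique: kinetic calcium fluorescence imaging with Fluo4-AM dye, 2 µM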
RGS4 inh = RGS4 inhibitors, primary screen, cell-based, HEK293 M3R inducible RGS4, calcium flux. B-score at 10 µM. AID 463165, 2010. hit rate 0.45% among 310,000. Fluo-4 calcium flux; hits give high values; triggered by carbachol at its EC20. Regulator of G-protein signaling 4 (Homo sapiens), P49798;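 active means B-score, a plate-corrected calcium signal, over three deviations above library mean, with baseline fluorescence within five deviations of library mean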;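 further: RGS4 expression induced by doxycycline in cells with stable M3 receptor; B-score is computed from the integrated fluorescence ratio over baseline after carbachol; higher B-score means a larger calcium signal and so more RGS4 inhibition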
Target sequence (P49798 whole entry, looked up): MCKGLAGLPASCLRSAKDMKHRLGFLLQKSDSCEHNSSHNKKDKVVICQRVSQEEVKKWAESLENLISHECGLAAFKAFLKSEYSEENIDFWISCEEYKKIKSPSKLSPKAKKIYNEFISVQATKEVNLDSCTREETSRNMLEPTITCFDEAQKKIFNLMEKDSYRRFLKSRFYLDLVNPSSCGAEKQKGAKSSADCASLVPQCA
MrgX1 ag = agonists of human MrgX1 receptor, primary screen, HEK293 cells, Fluo-4 calcium flux; B-score at 10 µM; Mas-related G-protein coupled receptor member X1 (Homo sapiens), Q96LB2; Fluo-4 calcium fluorescence, agonist mode; hits give high values; hit rate 0.44% among 310,000; AID 588627, 2011;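 active means calcium response B-score plate-corrected fluorescence ratio at least 3 library SD, with starting fluorescence B-score inside 5 SD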
Target sequence (Q96LB2 whole entry, looked up): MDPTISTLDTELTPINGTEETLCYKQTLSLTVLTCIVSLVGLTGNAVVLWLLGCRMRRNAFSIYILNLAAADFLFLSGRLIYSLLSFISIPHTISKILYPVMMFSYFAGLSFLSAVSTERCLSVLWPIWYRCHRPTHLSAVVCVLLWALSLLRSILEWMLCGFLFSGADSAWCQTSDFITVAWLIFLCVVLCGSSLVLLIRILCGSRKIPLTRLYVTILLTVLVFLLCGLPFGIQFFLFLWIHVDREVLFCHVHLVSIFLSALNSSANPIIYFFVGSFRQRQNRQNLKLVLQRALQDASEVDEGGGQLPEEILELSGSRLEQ
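Test system: Stable human MrgX1 HEK293 cell line | Schedule: Overnight plating before 1 h dye loading | Read-out basis: Baseline-normalised fluorescence change ratio, B-scored | Detection: Kinetic calcium dye fluorescence, Fluo-4 NW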
MrgX1 antagonist = antagonists of human MrgX1 receptor, primary screen, HEK293 cells, Fluo-4 calcium flux. Mas-related G-protein coupled receptor member X1 (Homo sapiens), Q96LB2. BAM8-22 antagonism; hits give low values. B-score at 10 µM. hit rate 1.3% among 310,000. AID 588676, 2011;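 active means calcium-response B-score plate-corrected more than 3 library SD below zero, starting fluorescence within 5 deviations, no agonist response on first addition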;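 further: peak minus trough fluorescence over baseline after final BAM8-22 challenge near maximal dose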
MrgX1 allo act = positive allosteric modulators of MrgX1, primary screen, HEK293 cells, Fluo-4 calcium flux. FDSS; hits give high values. B-score at 10 µM. hit rate 0.63% among 310,000;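 active means plate-corrected calcium response at least 3 library SD above typical, normal starting fluorescence, not activating the receptor alone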;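 further: compound read alongside a low EC10 to EC30 dose of BAM8-22 agonist; peak minus trough fluorescence over baseline measured at the second addition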
The depositor's hits bear a star; i = inactive; . = no result given.

SMILES	RGS4 pot	RGS4 inh	MrgX1 ag	MrgX1 antagonist	MrgX1 allo act
Cc1ccccc1-c1oc(C)c(C)[n+]1[O-]	i	i	i	i	7.8*
O=C(CSc1nnc(NC(=O)c2ccccc2Cl)s1)Nc1ccc2c(c1)oc1ccccc12	i	i	i	-4.6*	i
Fc1ccc(NC(=S)Nc2ccc(F)c(Cl)c2)cc1Cl	i	i	i	-4.8*	i
O=C1c2ccccc2NC(c2cccc([N+](=O)[O-])c2)N1CCc1ccccc1 (stereo not drawn)	i	i	i	i	15*
CC(C)(C)c1ccc(/C=N/NC(=O)C[n+]2ccccc2)cc1	-7.1*	i	i	i	i
S=C(NNc1ccnc2cc(Cl)ccc12)Nc1ccccc1Cl	i	i	i	i	6.7*
CCCCCCCCCCCCN1[C@@H](CC(=O)OC)c2cc(C(F)(F)F)ccc2S1(=O)=O	i	i	i	-5.8*	i
COCCN(CCOC)c1nc(-c2ccc(Cl)cc2)nc2ccccc12	-7.3*	i	i	i	i
Cc1ccc(S(=O)(=O)NCCC(=O)N2CCN(S(=O)(=O)c3ccccc3)CC2)cc1C	i	i	i	i	i
CCNC(=O)COC(=O)/C=C/c1ccccc1[N+](=O)[O-]	i	i	i	i	i
CCc1nc(SCC(=O)N2CCCCCC2)c2c(=O)n(C)c(=O)n(C)c2n1	-7.7*	i	i	i	i
CCC[n+]1c(C)sc2c(OC)ccc(OC)c21	i	i	i	-5.5*	i
COc1cccc(CCNC(=O)C2CCC(=O)N(C3CC3)C2)c1OC (stereo not drawn)	i	i	.	.	.
COc1ccc(C(=O)N/C(N)=N/c2nc3ccccc3o2)cc1	i	i	i	i	i
O=C1NC2(CCCCC2)C(=O)N1Cc1ccc([N+](=O)[O-])cc1	i	i	i	-7.2*	i
CCOC(=O)c1cnc2c(cnn2C)c1Oc1ccc(OC)cc1	i	i	i	i	i
O=C(N/N=C1/SCC(=O)N1Cc1ccco1)c1ccccc1F	i	i	i	i	i
CC(=O)N1c2ccc(S(=O)(=O)NCC3CCC(C(=O)NC4CCCCC4)CC3)cc2CC1C (stereo not drawn)	i	i	i	i	i
Cn1cccc1C1NC(=O)c2c(sc3c2CCC(C(C)(C)C)C3)N1 (stereo not drawn)	i	i	i	i	i
COc1ccc(NC(=O)c2cn(CCC#N)nc2-c2cc3ccccc3o2)cc1	i	i	i	i	i
CCOC(=O)[C@@H]1[C@H]2COc3ccc(Br)cc3[C@@H]2N2C(=O)N(c3ccccc3)C(=O)[C@@]12C	i	i	i	i	i
O=C(N/N=C/c1cc([N+](=O)[O-])ccc1O)C(O)(c1ccccc1)c1ccccc1	i	i	i	i	9.4*
COc1cccc2cc(/C(=N/O)c3ccccc3)oc12	i	i	i	i	i
Cc1ccc(-n2c3nc(=O)n(C)c(=O)c-3cc3ccccc32)cc1	-8*	i	i	i	i
Cc1ccc(O)c(Sc2cc(C)ccc2O)c1	i	i	29*	i	i
SMILES	RGS4 pot	RGS4 inh	MrgX1 ag	MrgX1 antagonist	MrgX1 allo act
COc1ccc(OCCn2cc(/C=N/NC(=O)c3ccncc3)c3ccccc32)cc1	i	i	i	i	7.2*
COCCN(C(=S)Nc1cccc(C)c1)C(C)c1cccs1 (stereo not drawn)	i	i	i	i	i
C/C(=N/NC(=O)c1ccncc1)C1=C(O)CC(C)(C)CC1=O	i	i	i	-4.7*	i
O=C(N/C(=C/c1cccc([N+](=O)[O-])c1)C(=O)N1CCOCC1)c1ccc(Br)cc1	i	i	i	i	i
CN(C)c1ccnc(N(Cc2ccccc2)Cc2ccccc2)c1C#N	-11*	i	i	i	i
Cc1ccccc1N1C(=O)C(Cc2ccc(F)cc2)S/C1=C(\C#N)C(N)=O (stereo not drawn)	i	i	i	i	i
Cc1ccc2nc(-c3ccccc3)nc(SC(C)C(=O)NCc3cccs3)c2c1 (stereo not drawn)	i	i	i	-7.3*	i
COc1ccc(/C=C2\SC(N3CCc4ccccc4C3)=NC2=O)cc1	i	i	i	-4.7*	i
C/C(=C\C(=O)c1ccc(Br)cc1)Nc1ccc(Cl)cc1	-7.2*	i	i	i	i
Cc1ccc(NNC(=O)c2ccno2)c(C)c1	i	i	i	i	i
C=CCNC(=O)c1ccc(C2SCC(=O)N2Cc2ccccc2)cc1 (stereo not drawn)	i	i	i	i	i
O=C(c1cccc(C(F)(F)F)c1)C1CCCN(Cc2cccc(OCCO)c2)C1 (stereo not drawn)	-7*	i	i	i	i
Cc1ccc(C(=O)Nc2ccccc2Oc2ccccc2)o1	i	i	i	-4.5*	i
Cc1ccc(C(=O)N/C(=C\c2ccc(-c3ccc([N+](=O)[O-])cc3)o2)C(=O)NC2CCS(=O)(=O)C2)cc1 (stereo not drawn)	i	i	i	-4.9*	i
O=C(CCC1CCCC1)NCc1cccs1	i	i	i	i	i
CSc1nccc(N/N=C/c2ccccc2)n1	i	i	i	i	i
CCN(CC)CCOC(=O)c1ccc(NC(=O)CCCN2C(=O)/C(=C/c3cccs3)SC2=S)cc1	-8.3*	i	i	i	i
C#CCOCCOCCOCCNc1nc(N2CCOCC2)nc(N2CCN(C(=O)CCCCCCCCCCNC(=O)[C@H]([C@@H](C)CC)n3cc(CCCCN=C(N)N)nn3)CC2)n1	.	.	i	i	i
Cn1c(=NC(=O)COc2ccccc2)sc2ccccc21	i	i	i	i	i
Cc1ccc(C)c(Oc2cc(F)nc(N)n2)c1	i	i	i	i	i
CSc1ccc(Cl)c(C(=O)NCCOc2cc(C)ccc2C(C)C)c1	-7.2*	i	i	i	i
CCOC(=O)CNC(=O)N1CCCC(C(=O)c2cccc(Cl)c2)C1 (stereo not drawn)	i	i	i	i	i

From PubChem
